The values below come from ChEMBL document CHEMBL2150980 (Eur J Med Chem, 2012).

The target of experiment [1] is T1, Alpha-1D adrenergic receptor (Homo sapiens, UniProt P25100).
T1 sequence (P25100 whole entry): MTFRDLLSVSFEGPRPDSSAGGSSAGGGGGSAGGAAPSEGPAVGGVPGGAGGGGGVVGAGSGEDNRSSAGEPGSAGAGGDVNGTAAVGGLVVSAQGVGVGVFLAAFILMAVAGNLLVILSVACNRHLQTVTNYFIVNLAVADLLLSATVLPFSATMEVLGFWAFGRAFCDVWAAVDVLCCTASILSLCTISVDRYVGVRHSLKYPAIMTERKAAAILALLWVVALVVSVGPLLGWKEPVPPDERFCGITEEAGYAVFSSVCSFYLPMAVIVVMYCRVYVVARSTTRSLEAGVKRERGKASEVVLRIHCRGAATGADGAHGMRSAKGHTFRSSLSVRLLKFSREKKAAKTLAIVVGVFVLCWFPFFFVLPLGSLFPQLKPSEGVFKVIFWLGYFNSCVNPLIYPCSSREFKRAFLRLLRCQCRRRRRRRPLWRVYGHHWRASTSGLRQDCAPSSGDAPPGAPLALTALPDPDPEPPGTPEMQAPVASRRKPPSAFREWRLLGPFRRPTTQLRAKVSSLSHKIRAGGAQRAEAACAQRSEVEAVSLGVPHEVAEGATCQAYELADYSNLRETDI
In words: Displacement of [3H]prazosin from human cloned alpha1D adrenoceptor expressed in CHO cell membranes after 30 mins by liquid scintillation counter. On the technique in general: In a radioligand displacement assay an active substance lowers the binding of a labelled ligand.

Experiment [2] has as its target T2, Alpha-1A adrenergic receptor (Homo sapiens, UniProt P35348).
T2 sequence (P35348 whole entry): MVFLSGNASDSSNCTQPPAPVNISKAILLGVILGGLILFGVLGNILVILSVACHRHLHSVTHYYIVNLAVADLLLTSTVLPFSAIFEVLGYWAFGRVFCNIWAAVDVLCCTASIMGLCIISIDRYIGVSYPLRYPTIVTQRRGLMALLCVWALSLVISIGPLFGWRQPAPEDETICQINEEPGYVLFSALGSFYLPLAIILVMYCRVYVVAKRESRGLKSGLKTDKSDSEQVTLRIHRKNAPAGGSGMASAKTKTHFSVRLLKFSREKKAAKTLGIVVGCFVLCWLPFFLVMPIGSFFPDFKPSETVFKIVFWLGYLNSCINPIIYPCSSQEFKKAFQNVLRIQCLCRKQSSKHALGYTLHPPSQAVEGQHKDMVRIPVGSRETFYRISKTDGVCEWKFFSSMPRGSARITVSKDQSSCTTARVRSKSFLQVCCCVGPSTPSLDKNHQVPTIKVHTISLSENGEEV
The experiment in a line: Displacement of [3H]prazosin from human cloned alpha1A adrenoceptor expressed in CHO cell membranes after 30 mins by liquid scintillation counter. An outline of the steps: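 Membranes incubated 30 min at 25 °C with 0.5 nM [3H]-prazosin ± compound (0.3–1000 nM) in 50 mM buffer, pH 7.7, containing pargyline and 0.1% ascorbic acid. Unlabelled prazosin defined nonspecific binding. GF/B filtration, scintillation counting.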

For experiment [3], the target named is T3, Alpha-1B adrenergic receptor (Rattus norvegicus, UniProt P15823).
T3 sequence (P15823 whole entry): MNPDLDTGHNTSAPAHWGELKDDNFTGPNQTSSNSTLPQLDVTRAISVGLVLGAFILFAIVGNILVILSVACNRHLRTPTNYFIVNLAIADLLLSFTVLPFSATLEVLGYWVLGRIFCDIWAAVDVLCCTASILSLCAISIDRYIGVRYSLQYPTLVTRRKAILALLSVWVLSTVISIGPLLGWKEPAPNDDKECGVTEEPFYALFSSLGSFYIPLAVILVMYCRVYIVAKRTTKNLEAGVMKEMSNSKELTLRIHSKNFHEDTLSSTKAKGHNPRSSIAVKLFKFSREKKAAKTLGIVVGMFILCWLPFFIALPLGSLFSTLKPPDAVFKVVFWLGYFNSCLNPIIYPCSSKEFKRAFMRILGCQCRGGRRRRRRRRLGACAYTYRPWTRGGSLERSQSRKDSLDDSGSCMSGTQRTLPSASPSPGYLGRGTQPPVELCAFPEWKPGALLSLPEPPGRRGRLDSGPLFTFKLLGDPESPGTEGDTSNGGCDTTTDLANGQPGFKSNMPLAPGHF
In words: Antagonist activity at alpha1B adrenoceptor in Sprague-Dawley rat spleen assessed as inhibition of phenylephrine-induced contractions after 30 mins. The class given is functional, tissue-based. The following applies: read-out: pA2 (converted).

Experiment [4] has as its target T4, Alpha-1A adrenergic receptor (Rattus norvegicus, UniProt P43140).
T4 sequence (P43140 whole entry): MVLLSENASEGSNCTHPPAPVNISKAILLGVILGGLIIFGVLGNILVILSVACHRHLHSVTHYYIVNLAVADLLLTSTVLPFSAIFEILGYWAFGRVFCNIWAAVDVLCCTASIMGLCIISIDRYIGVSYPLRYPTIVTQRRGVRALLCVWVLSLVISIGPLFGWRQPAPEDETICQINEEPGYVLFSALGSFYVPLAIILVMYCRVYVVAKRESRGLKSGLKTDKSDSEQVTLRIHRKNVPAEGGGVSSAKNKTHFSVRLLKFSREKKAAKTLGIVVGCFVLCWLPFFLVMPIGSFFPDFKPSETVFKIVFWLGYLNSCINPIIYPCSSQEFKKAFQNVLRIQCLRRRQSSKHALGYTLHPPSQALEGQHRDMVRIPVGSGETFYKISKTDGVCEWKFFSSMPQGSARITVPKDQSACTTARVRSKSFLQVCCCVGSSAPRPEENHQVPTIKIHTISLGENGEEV
In words: Antagonist activity at alpha1A adrenoceptor in Sprague-Dawley rat prostatic vas deferens assessed as inhibition of noradrenaline-induced contractions after 30 mins. Conditions: read-out: pA2 (converted). The class given is functional, tissue-based.

Experiment [5] addresses T5, Alpha-1A adrenergic receptor (Cavia porcellus) (UniProt Q9WU25).
T5 sequence (whole entry): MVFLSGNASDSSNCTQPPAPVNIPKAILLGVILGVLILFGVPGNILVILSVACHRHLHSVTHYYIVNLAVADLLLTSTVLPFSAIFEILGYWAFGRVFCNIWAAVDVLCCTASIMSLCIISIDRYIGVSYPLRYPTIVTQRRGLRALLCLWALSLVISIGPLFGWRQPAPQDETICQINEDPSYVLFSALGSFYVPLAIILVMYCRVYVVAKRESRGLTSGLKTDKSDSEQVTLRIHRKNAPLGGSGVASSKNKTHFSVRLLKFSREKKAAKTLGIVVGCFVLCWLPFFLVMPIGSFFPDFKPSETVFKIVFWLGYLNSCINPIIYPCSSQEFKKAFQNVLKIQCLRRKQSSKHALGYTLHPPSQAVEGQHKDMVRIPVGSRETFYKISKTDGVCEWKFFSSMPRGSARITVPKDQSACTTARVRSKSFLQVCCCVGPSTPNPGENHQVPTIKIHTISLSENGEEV
In words: Inverse agonist activity at alpha1A adrenoceptor in guinea pig thoracic aorta assessed as inhibition of ca2+-induced IRT at 10 nM after 30 mins. The class given is functional, tissue-based. An outline of the steps:
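Tissue in Krebs equilibrated 1 h at 1 g, then given a single (−)-noradrenaline dose. Washed 1 h in Ca2+-free Krebs with 0.1 mM EDTA, with agonist reapplied until no contraction (internal Ca2+ stores depleted). Antagonist 10 nM for 30 min, then Ca2+ 1.8 mM added. Result is % decrease versus IRT without any agent; mean ± SE, 4–7 experiments.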

`COc1cccc(OC)c1OCCNC[C@H]1COc2cccc(Cl)c2O1.Cl`: the Ki – broadly, a dissociation constant, usually derived from enzyme kinetics or from competition with a known ligand – in experiment [1] was 0.708 nM; in experiment [2] it was 0.891 nM. For the same molecule, the results for the Kb in experiment [3] and in experiment [4] were 8.91 nM and 0.275 nM, respectively. Also, in experiment [5], the inhibition – broadly, the percentage by which the read-out fell short of the control – is 80%.
For `COc1cccc(OC)c1OCCNC[C@H]1COc2cccc(O)c2O1.Cl`, in that order: 8.91 nM, 2.19 nM, 15.8 nM, 166 nM and 100%.
For `COc1cccc(OC)c1OCCNC[C@H]1COc2c(OC)cccc2O1.Cl`, in that order: 79.4 nM, 24 nM, 16.6 nM, 53.7 nM and 79%.
The like results for `COc1cccc(OC)c1OCCNC[C@H]1COc2cccc(F)c2O1.Cl` were, in that order, 0.49 nM, 0.646 nM, 2.75 nM, 28.8 nM and 100%.
`COc1cccc(OC)c1OCCNC[C@H]1COc2cccc(OC)c2O1.Cl`: the Ki in experiment [1] was 0.372 nM; in experiment [2], 0.912 nM. Further, the Kb in experiment [3] is 0.263 nM; in experiment [4] it was 1.7 nM. The inhibition in experiment [5] came out at 60%.
